Assay outcomes as filed in PubChem.
Sampled rows, rich in hits. Any-hit rate of the full collection: about 3.3%.
MBD2 inh: blocks human MBD2 binding to methylated DNA. Q9UBB5. TR-FRET, MBD2 binding to methylated oligonucleotide. inhibition, % at 4.4 µM. hit rate 0.31% among 370,000. AID 686964; in the data active means inhibition above about 13%
PRMT1 FP inh: PRMT1 (human) inhibition, primary screen; Q99873; recombinant PRMT1, activity-based probe fluorescence polarization; inhibition, % at 2.79 µM; hit rate 1.3% among 370,000; AID 652257;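 active means inhibition above about 21% made by adding two undisclosed values, limit read from the data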
TDP2 inh: TDP2 (human) inhibition, absorbance primary screen; inhibition, % at 12.8 µM; recombinant TDP2, T5PNP hydrolysis, p-nitrophenol absorbance 415 nm; hit rate 0.34% among 370,000; O95551; AID 720702;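 active means inhibition above the mean of all tested compounds plus 3 SD, set per campaign, cut at about 25% in these data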;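 further: 0% = DMSO with enzyme and 100% = buffer with substrate but no TDP2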
Target sequence (O95551 whole entry, looked up): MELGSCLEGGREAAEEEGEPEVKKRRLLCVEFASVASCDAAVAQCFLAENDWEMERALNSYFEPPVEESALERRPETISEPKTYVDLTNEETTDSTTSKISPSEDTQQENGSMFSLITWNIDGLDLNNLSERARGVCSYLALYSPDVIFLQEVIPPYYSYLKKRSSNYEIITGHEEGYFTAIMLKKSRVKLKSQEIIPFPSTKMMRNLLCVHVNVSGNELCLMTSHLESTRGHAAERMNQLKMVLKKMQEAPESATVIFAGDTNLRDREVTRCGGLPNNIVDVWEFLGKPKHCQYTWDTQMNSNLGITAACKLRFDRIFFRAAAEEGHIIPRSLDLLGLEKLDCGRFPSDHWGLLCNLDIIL
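System – recombinant human TDP2 · Quantity – TDP2 enzyme at 120 nM final · Doses – single concentration, 12.8 µM nominal, with 1% DMSO · Incubation – 2 h at 37 °C · Measured by – epi absorbance of p-nitrophenol freed from T5PNP by hydrolysis · Read-out – % inhibition relative to enzyme-containing and enzyme-free wells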
LEDGF integ inh: blocks HIV-1 LEDGF/p75-dependent DNA integration; AID 743269; TR-FRET IN-LEDGF/p75 DNA integration, Eu/Cy5; hit rate 0.64% among 370,000; inhibition, % at 3.7 µM;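 active means inhibition above the screen-wide mean plus 3 SD, cut at about 13% in these data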;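 further: signal is the Cy5 over europium emission ratio at 671 and 618 nm; 0% = plate median of compound wells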
UHRF1 binding: blocks human UHRF1 binding to methylated DNA; Q96T88; inhibition, % at 4.4 µM; hit rate 0.75% among 370,000; UHRF1 binding to methylated oligo, TR-FRET; AID 687016; in the data active means inhibition above about 21%;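 further: UHRF1 SRA domain binding a hemimethylated CpG hairpin DNA probe; 0% = median of test compound wells and 100% = reference inhibitor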
SIAE inh: human SIAE inhibition, primary screen. SIAE FP-Rh probe binding, fluorescence polarization. hit rate 0.69% among 370,000. AID 1053197. inhibition, % at 9.66 µM. Q9HAT2;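 active means inhibition above a cutoff: mean of compounds within the control limits plus 3 SD of those, cut at about 17% in these data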;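 further: 0% = plate median of compound wells and 100% = probe without SIAE protein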
* marks the source's active call; other numbers are inactive results; ! = a repeat was not active.

SMILES | MBD2 inh | PRMT1 FP inh | TDP2 inh | LEDGF integ inh | UHRF1 binding | SIAE inh
CN(C)CCNC(=O)c1cccc2nc3c(ccc4ccccc43)nc12 | 31* | -1 | -3 | -1 | -33 | -3
O=C1C(Cl)=C(Nc2ccc(O)cc2)C(=O)c2ccccc21 | -11 | 36* | 14 | 2 | -11 | 13
CCCOC(=O)c1c(NC(=O)C2CCCO2)sc(C(=O)OC)c1C (stereo not given) | 2 | 15 | 3 | 2 | 25* | -5
Cc1oc2cc(O)ccc2c(=O)c1-c1nncn1-c1ccccc1 | 1 | 52* | -2 | 2 | -3 | 4
O=C(CCN1C(=O)C2C3C=CC(C3)C2C1=O)NCc1cccnc1 (stereo not given) | 7 | 0 | 1 | 0 | 22* | -7
O=C(NCC(c1ccccc1)c1ccccc1)[C@H](Cc1c[nH]c2ccccc12)NC1(C(=O)NC2CCCCC2)CCCCCC1 | 3 | 5 | -9 | -1 | -2 | -3
Cc1ccc2nc(N3C(=O)C(O)=C(C(=O)c4ccco4)C3c3ccc(O)cc3)sc2c1 (stereo not given) | 1 | 21* | -11 | 1 | 1 | -28
O=C1CN(C(=O)C2CCCC2)CCN1 | 0 | -1 | -3 | -1 | 63* | 6
S=C(NCC1CCCO1)Nc1ccc(Cl)cc1 (stereo not given) | -1 | -2 | 9 | -1 | 0 | -4
COc1ccc(NS(=O)(=O)c2cccc(C(=O)NCC3(N4CCCCC4)CCCCC3)c2)cc1 | 3 | -3 | 1 | 3 | 25* | 4
Cc1ccc(N2CCN(C(=S)c3ccc(-c4cccc([N+](=O)[O-])c4)o3)CC2)cc1 | 4 | 24* | -5 | -4 | 5 | -6
Cc1ccccc1N1CCN(C(=S)c2ccc(-c3cccc([N+](=O)[O-])c3)o2)CC1 | -4 | 4 | 13 | 1 | -1 | -4
CCCCN(CC)c1nc(N)c2c(N)nc(OCC)cc2c1C#N | -4 | 4 | -10 | -1 | 38* | 2
Cc1ccc(S(=O)(=O)/N=C2\C=C(NS(=O)(=O)c3ccccc3)C(=O)c3ccccc32)cc1 | -21 | -1 | 18 | 16* | -6 | -6
O=C(C1CCCN1S(=O)(=O)c1ccc(Br)s1)N1CCN(c2ccccc2)CC1 (stereo not given) | 4 | 7 | 0 | -1 | 2 | -1
COC(=O)C1CN(CCO)CCS(=O)(=O)N1Cc1cn(Cc2ccccc2Br)nn1 (stereo not given) | 1 | -3 | -12 | 3 | -1 | 0
O=C(c1ccc(N2CCOCC2)nc1)N1CCOCC1 | -9 | -3 | -2 | 1 | 0 | 2
CCOC(=O)c1c(N)sc(C(O)(C(F)(F)F)C(F)(F)F)c1-c1ccc(OC)cc1OC | -3 | 1 | -4 | -5 | 25* | 1
Cc1cc(C)n2cc(CSc3nnc(N)s3)nc2n1 | 7 | 9 | 5 | 9 | 22* | 4
CC1CN(S(=O)(=O)c2ccc(C(=O)Nc3ccc(S(=O)(=O)Nc4ncccn4)cc3)cc2)CC(C)O1 (stereo not given) | 1 | 0 | -2 | -4 | 36* | -2
COC(=O)C1=C(C)NC(=O)/C1=C\N(C)C | 0 | 25* | -6 | -3 | 0 | 10
CCOc1ccc(CN2CCNC(=O)C2CC(=O)NCCc2ccccn2)cc1 (stereo not given) | -4 | -3 | 11 | 4 | -2 | 0
CC(C)CN(C(=O)COC(=O)CCCc1nc2ccccc2s1)c1c(N)n(Cc2ccccc2)c(=O)[nH]c1=O | 1 | 3 | -2 | -2 | -1 | -5
CC1CCc2c(sc(NC(=O)/C=C/c3cccs3)c2C(=O)O)C1 (stereo not given) | -2 | -1 | -7 | 31* | -2 | -1
O=C1Nc2ccccc2Nc2ccccc21 | 6 | 1 | 5 | -2 | 23* | 5
SMILES | MBD2 inh | PRMT1 FP inh | TDP2 inh | LEDGF integ inh | UHRF1 binding | SIAE inh
CCC[C@H]1[C@@H](NC(=O)c2cccc(C)c2)CC[C@@]23CCCN2C(=O)CCC[C@@H]13 | 3 | 2 | 0 | -2 | 5 | -2
CCOC(=O)[C@@]12CCCC3=C1N(CCC3)C(=O)[C@H]2CC(=O)NCCCCc1ccccc1 | 3 | 2 | -5 | 10 | -1 | -2
COc1ccc(/C=C/C(=O)O)cc1S(=O)(=O)NCc1ccccc1 | 8 | -2 | -15 | 88* | 13 | 3
CC(Oc1ccc2c(c1)c1ccnc3c4ccccc4c(=O)n2c13)C(=O)NCCN1CCOCC1 (stereo not given) | 8 | 3 | 6 | 0 | 15 | -19
CCOc1ccc(N(CC(=O)Nc2c(C)n(C)n(-c3ccccc3)c2=O)S(=O)(=O)c2ccc(C)c(C)c2)cc1 | -5 | 1 | 5 | 0 | -1 | -1
COC(=O)[C@@]12CCCCC3=C1N(CCC3)C(=O)[C@H]2CC(=O)N1CCSCC1 | 6 | 2 | 2 | -1 | -2 | -3
CC(C)(C)c1csc(NC(=O)Cc2ccc(S(=O)(=O)N3CCOCC3)s2)n1 | -2 | 5 | -3 | 1 | 76* | -8
CCCc1nc2ccc(C)cn2c1Cc1ccccc1OC | 10 | 3 | 1 | -1 | 22* | 0
O=C(CCCCC(=O)NCc1cccs1)NCc1cccs1 | 12 | 0 | 12 | 3 | 23* | 1
COc1ccccc1NC(=O)N1CCN(c2ccc3nncn3n2)CC1 | 7 | -2 | -10 | 1 | 24* | -1
Cc1ccc(CN2CCC[C@]3(N[C@H](c4ccc(C)cc4)[C@@H]4C(=O)N(Cc5ccccc5)C(=O)[C@@H]43)C2=O)cc1 | 0 | -1 | -4 | 6 | 22* | 6
COc1cccc(/C=C2\CC3(OC(=O)C(C)(C)C)CCCN2C3)c1 (stereo not given) | -4 | -2 | 0 | -2 | -1 | 1
O=[N+]([O-])c1cccc2c1ccc1ncccc12 | -2 | 1 | -2 | -2 | 49* | -11
COC(=O)c1ccc2nc(-c3ccc(Cl)cc3)c(Cc3ccccc3)n2c1 | 2 | 1 | 2 | -1 | 23* | -4
CC(C)(C)OC(=O)N1Cc2ccccc2C[C@H]1C(=O)N1CCC[C@H]1C(=O)O | -4 | 0 | 10 | 2 | -3 | 0
Cc1cc(Cl)ccc1NNC(N)=S | 7 | 15 | -3 | 1 | 22* | 1
COC(=O)CC1CCc2cc(C)cc(C(=O)CC(C)C)c2O1 (stereo not given) | -1 | 3 | -4 | 0 | -2 | 7
Cc1ccc(C(=O)CCC(=O)Nc2ccc(C)cn2)cc1 | -4 | -6 | -19 | 5 | 29* | 2
Cc1ccc(N=Cc2cc3c(cc2[N+](=O)[O-])OCO3)cc1[N+](=O)[O-] | 4 | 25* | 4 | 15* | 9 | 4
O=C(CSc1cc(Cl)ccc1Cl)N/N=C/c1ccc[nH]1 | -3 | -8 | 6 | -2 | 0 | 9
CC(=O)CC[C@H]1CC[C@]2(CCCN(C(=O)c3ccno3)C2)O1 | -1 | 1 | 9 | 2 | 2 | -10
CC(C)CC(=O)N1CCN(S(=O)(=O)c2ccc(Cl)cc2)CC1 | 0 | 2 | -2 | 2 | 1 | -4
